Laboratory results as given in ChEMBL document CHEMBL4706622, “Comparative study between the anti-P. falciparum activity of triazolopyrimidine, pyrazolopyrimidine and quinoline derivatives and the identification of new PfDHODH inhibitors” (Eur J Med Chem, 2021).

How the values were obtained:
[1] = test system: Plasmodium falciparum; assay: Inhibition of Plasmodium falciparum DHODH (159- 569 aa) expressed in Escherichia coli BL21(DE3) cells assessed as 2,6-dichloroindophenol reduction at 50 uM by colorimetric method
Procedure, shortened: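 First-stage PfDHODH screen at a single compound concentration of 50 µM, reported as % inhibition. Compounds giving ≥80% inhibition went on to IC50 determination. The PfDHODH final concentration in the inhibition assay was 50 nM.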

[2] = test system: Plasmodium falciparum; assay: Antimalarial activity against CQ-sensitive Plasmodium falciparum 3D7 infected in erythrocytes by SYBR Green dye based fluorescence assay; type: functional, organism-based
[3] = Inhibition of Plasmodium falciparum DHODH (159- 569 aa) expressed in Escherichia coli BL21(DE3) cells assessed as 2,6-dichloroindophenol reduction by colorimetric method
Procedure, shortened: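 Second-stage PfDHODH IC50 determination from concentration–response curves, run only on compounds giving ≥80% inhibition at 50 µM in the single-point screen. PfDHODH final concentration was 50 nM. IC50 was not assigned where substrate consumption could not be measured at some concentrations on the curve.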

[4] = molecular target: Dihydroorotate dehydrogenase (quinone), mitochondrial (Homo sapiens) (UniProt Q02127); assay: Inhibition of human DHODH assessed as 2,6-dichloroindophenol reduction at 50 uM by colorimetric method
Procedure, shortened: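 First-stage HsDHODH screen at a single compound concentration of 50 µM, reported as % inhibition. It was run in parallel with the PfDHODH screen.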

[5] = test system: HepG2; assay: Cytotoxicity against human HepG2 cells assessed as cell viability after 72 hrs by MTT assay; type: cell-based; conditions: HepG2, 72 h
[6] = Selectivity index, ratio of IC50 for cytotoxicity against human HepG2 cells to IC50 for antimalarial activity against Plasmodium falciparum 3D7; type: toxicity, cell-based; conditions: read-out: Ratio IC50

Sequence of Dihydroorotate dehydrogenase (quinone), mitochondrial (Homo sapiens) (Q02127 whole entry): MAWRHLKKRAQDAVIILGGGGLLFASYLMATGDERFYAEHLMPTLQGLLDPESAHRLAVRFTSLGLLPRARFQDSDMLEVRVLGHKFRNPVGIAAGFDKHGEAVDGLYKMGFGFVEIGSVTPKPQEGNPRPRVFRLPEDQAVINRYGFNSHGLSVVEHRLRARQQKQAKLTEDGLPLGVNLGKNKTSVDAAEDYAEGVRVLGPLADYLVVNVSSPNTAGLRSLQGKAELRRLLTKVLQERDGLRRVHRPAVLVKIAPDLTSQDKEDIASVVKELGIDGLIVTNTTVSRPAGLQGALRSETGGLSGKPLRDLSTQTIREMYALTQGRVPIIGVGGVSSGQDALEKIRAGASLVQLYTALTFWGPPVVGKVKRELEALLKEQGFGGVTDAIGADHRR

Row | Structure (SMILES) | IC50 [2] | IC50 [3] | inhibition [4] | inhibition [1] | IC50 [5] | selectivity ratio [6]
1 | Cc1cc(Nc2ccc(S(=O)(=O)Nc3ccc4ccccc4c3)cc2)n2nc(C(F)(F)F)nc2n1 | 0.05 µM | 0.22 µM | 0% |  | > 100 µM | > 2000
2 | CCN(CC)CCCC(C)Nc1ccnc2cc(Cl)ccc12 (stereo not drawn) [CHLOROQUINE] |  |  |  |  | 384 µM | 
3 | COc1ccc(NS(=O)(=O)c2ccc(Nc3cc(C)nc4nc(C)nn34)cc2)cc1 | 4 µM | 1.3 µM | 0% |  | 170 µM | 42.5
4 | Cc1cc(Nc2ccc(S(=O)(=O)Nc3ccc(C(F)(F)F)cc3)cc2)n2ncnc2n1 | 0.15 µM | > 50 µM | 0% |  | > 100 µM | > 667
5 | Cc1cc(Nc2ccc(S(=O)(=O)Nc3ccccc3)cc2)n2nc(C)cc2n1 | 2.8 µM | > 50 µM | 0% | 25% | 27 µM | 9.6
6 | Cc1cc(Nc2ccc(S(=O)(=O)Nc3ccc(F)cc3)cc2)n2ncnc2n1 | 2 µM | 0.3 µM | 0% |  | 367 µM | > 187
7 | COc1ccc(NS(=O)(=O)c2ccc(Nc3cc(C)nc4ncnn34)cc2)cc1 | 4 µM | > 50 µM | 0% |  | 46 µM | > 13
8 | COc1ccc(NS(=O)(=O)c2ccc(Nc3cc(C)nc4nc(C(F)(F)F)nn34)cc2)cc1 | 0.8 µM | 0.21 µM | 0% |  | 93 µM | > 114
9 | Cc1cc(Nc2ccc(S(=O)(=O)Nc3ccc(Cl)cc3)cc2)n2nc(C(F)(F)F)nc2n1 | 0.4 µM | 0.08 µM | 0% |  | 47 µM | > 123
10 | Cc1cc(Nc2ccc(S(=O)(=O)Nc3ccccc3)cc2)n2ncnc2n1 | 9.1 µM | 0.8 µM | 0% |  | 365 µM | > 40
11 | Cc1cc(Nc2ccc(S(=O)(=O)Nc3ccc(Cl)cc3)cc2)n2ncnc2n1 | 3 µM | > 50 µM | 0% |  | 92 µM | > 31
12 | COc1ccc(NS(=O)(=O)c2ccc(Nc3ccnc4cc(Cl)ccc34)cc2)cc1 | 2.8 µM |  |  |  | 92 µM | > 33
13 | C[C@H]1[C@H](OC(=O)CCC(=O)O)O[C@@H]2O[C@@]3(C)CC[C@H]4[C@H](C)CC[C@@H]1[C@@]24OO3 [ARTESUNATE] | 0.009 µM |  |  |  | 267 µM | 29700
14 | Cc1cc(Nc2ccc(S(=O)(=O)Nc3ccc(C(F)(F)F)cc3)cc2)n2nc(C)nc2n1 | 0.39 µM | 0.6 µM | 0% |  | 125 µM | 321
15 | Cc1cc(Nc2ccc(S(=O)(=O)Nc3ccc4ccccc4c3)cc2)n2nc(C)cc2n1 | > 10 µM | > 50 µM | 0% | 25% |  | 
16 | Cc1cc(Nc2ccc(S(=O)(=O)Nc3ccc4ccccc4c3)cc2)n2nc(C)nc2n1 | 0.64 µM | 0.4 µM | 0% |  | 56 µM | 87.4

Further lines, with some results ahead:

Row | IC50 [2] | IC50 [3] | inhibition [4] | Structure (SMILES) | inhibition [1] | IC50 [5] | selectivity ratio [6]
17 | > 10 µM | > 50 µM | 0% | Cc1cc(Nc2ccc(S(=O)(=O)Nc3ccc(Cl)cc3)cc2)n2nc(C)cc2n1 | 25% |  | 
18 | 0.03 µM | > 50 µM | 0% | Cc1cc(Nc2ccc(S(=O)(=O)Nc3ccc(C(F)(F)F)cc3)cc2)n2nc(C(F)(F)F)nc2n1 |  | 90 µM | 3000
19 | 4.6 µM |  |  | O=S(=O)(Nc1ccc(F)cc1)c1ccc(Nc2ccnc3cc(Cl)ccc23)cc1 |  | 92 µM | > 21
20 | 1.3 µM | > 50 µM | 0% | Cc1cc(Nc2ccc(S(=O)(=O)Nc3ccccc3)cc2)n2nc(C(F)(F)F)nc2n1 | < 80% | 92 µM | > 70
21 | 2 µM |  |  | O=S(=O)(Nc1ccccc1)c1ccc(Nc2ccnc3cc(Cl)ccc23)cc1 |  | 92 µM | > 46
22 | 6.9 µM | > 50 µM | 0% | Cc1cc(Nc2ccc(S(=O)(=O)Nc3ccccc3)cc2)n2nc(C)nc2n1 |  | 193 µM | 28
23 | > 10 µM | > 50 µM | 0% | COc1ccc(NS(=O)(=O)c2ccc(Nc3cc(C)nc4cc(C)nn34)cc2)cc1 | 25% |  | 
24 | 2.1 µM |  |  | O=S(=O)(Nc1ccc(C(F)(F)F)cc1)c1ccc(Nc2ccnc3cc(Cl)ccc23)cc1 |  | 23 µM | 11
25 | 0.086 µM | 0.5 µM | 0% | Cc1cc(Nc2ccc(S(=O)(=O)Nc3ccc(F)cc3)cc2)n2nc(C(F)(F)F)nc2n1 |  | 101 µM | 1170
26 | > 10 µM | > 50 µM | 0% | Cc1ccc(NS(=O)(=O)c2ccc(Nc3cc(C)nc4cc(C)nn34)cc2)cc1 | 25% |  | 
27 | 2.7 µM | 1 µM | 0% | Cc1cc(Nc2ccc(S(=O)(=O)Nc3ccc(F)cc3)cc2)n2nc(C)nc2n1 |  | 150 µM | 55.6
28 | 0.032 µM | 0.8 µM | 0% | Cc1ccc(NS(=O)(=O)c2ccc(Nc3cc(C)nc4nc(C(F)(F)F)nn34)cc2)cc1 |  | 54 µM | 1690
29 | 0.89 µM |  |  | O=S(=O)(Nc1ccc2ccccc2c1)c1ccc(Nc2ccnc3cc(Cl)ccc23)cc1 |  | 13 µM | 15.1
30 | 0.23 µM | 0.3 µM | 0% | Cc1cc(Nc2ccc(S(=O)(=O)Nc3ccc4ccccc4c3)cc2)n2ncnc2n1 |  | 56 µM | 243
31 | 0.97 µM |  |  | Cc1ccc(NS(=O)(=O)c2ccc(Nc3ccnc4cc(Cl)ccc34)cc2)cc1 |  | 92 µM | > 95
32 | > 10 µM | > 50 µM | 0% | Cc1cc(Nc2ccc(S(=O)(=O)Nc3ccc(F)cc3)cc2)n2nc(C)cc2n1 | 25% |  | 
33 | 0.5 µM | 0.41 µM | 0% | Cc1ccc(NS(=O)(=O)c2ccc(Nc3cc(C)nc4ncnn34)cc2)cc1 |  | 367 µM | > 728
34 | 8 µM | > 50 µM | 0% | Cc1cc(Nc2ccc(S(=O)(=O)Nc3ccc(C(F)(F)F)cc3)cc2)n2nc(C)cc2n1 | 25% | 42 µM | 5.25
35 | 0.8 µM | 0.6 µM | 0% | Cc1cc(Nc2ccc(S(=O)(=O)Nc3ccc(Cl)cc3)cc2)n2nc(C)nc2n1 |  | > 50 µM | > 62.5
36 | 1.7 µM |  |  | O=S(=O)(Nc1ccc(Cl)cc1)c1ccc(Nc2ccnc3cc(Cl)ccc23)cc1 |  | 93 µM | > 56
37 | 0.91 µM | 0.3 µM | 0% | Cc1ccc(NS(=O)(=O)c2ccc(Nc3cc(C)nc4nc(C)nn34)cc2)cc1 |  | 110 µM | 121
